# Tests used:
# [1] = AUC (0 to infinity) in C57BL/6J mouse serum at 500 mg/kg administered via oral gavage measured after 30 mins by LC-MS analysis; assay type: ADME, organism-based; design: dose 500 mg/kg, route oral, time infinity
# In short: (§1)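 Female 4-week C57BL/6J mice given a single oral gavage of curcumin, 500 mg/kg in DMSO. Serum and bone marrow were collected under isoflurane at the indicated times up to 48 h, n=4/group. Total curcumin (aglycone plus glucuronide) was measured by LC/MS with d6-curcumin standards. PK parameters came from noncompartmental analysis after extravascular dosing.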
# [2] = Cmax in C57BL/6J mouse serum at 500 mg/kg administered via oral gavage measured after 30 mins by LC-MS analysis; assay type: ADME, organism-based; design: dose 500 mg/kg, route oral; in short: as §1
# [3] = Drug metabolism in C3H/HeJ mouse exhibiting decrease in GUSB activity assessed as level of curcumin-glucuronide in serum at 100 mg/kg, ip measured after 20 mins by LC-MS analysis; assay type: ADME, organism-based; settings: in vivo, read-out: Ct
# In short: (§2)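 Curcumin at 100 mg/kg in DMSO was given ip to 15-week C57BL/6J, C3H/HeJ or mps/mps (GUSB-null) mice, n=3–4/group. Serum and marrow were harvested 20 min later. Marrow was resuspended in 50 mM sodium acetate pH 5 for 2 h on ice. Aglycone and glucuronidated curcumin were measured by LC/MS, with marrow values corrected to the original pellet volume.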
# RAW264.7 [4] = assay: Cytotoxicity against murine RAW264.7 cells assessed as effect on cell viability at 3 uM; assay type: cell-based; settings: mouse, raw264.7, 3 µM
# [5] = Half-life in C57BL/6J mouse bone marrow at 500 mg/kg administered via oral gavage measured after 30 mins by LC-MS analysis; assay type: ADME, organism-based; settings: in vivo, 0.5 h; in short: as §1
# [6] = Tmax in C57BL/6J mouse serum at 500 mg/kg administered via oral gavage measured after 30 mins by LC-MS analysis; assay type: ADME, organism-based; in short: as §1
# [7] = Tmax in C57BL/6J mouse bone marrow at 500 mg/kg administered via oral gavage measured after 30 mins by LC-MS analysis; assay type: ADME, organism-based; in short: as §1
# [8] = Drug metabolism in C57BL/6J mouse assessed as level of curcumin-glucuronide in serum at 100 mg/kg, ip measured after 20 mins by LC-MS analysis; assay type: ADME, organism-based; settings: in vivo, read-out: Ct; in short: as §2
# [9] = Drug metabolism in mps/mps mutant mouse assessed as level of curcumin-glucuronide in serum at 100 mg/kg, ip measured after 20 mins by LC-MS analysis; assay type: ADME, organism-based; settings: in vivo, read-out: Ct; in short: as §2
# [10] = Ratio of AUC (0 to infinity) in C57BL/6J mouse serum to AUC (0 to infinity) in C57BL/6J mouse bone marrow at 500 mg/kg administered via oral gavage; assay type: ADME, organism-based; settings: in vivo
# [11] = Drug concentration in C57BL/6J mouse assessed as level of aglycone curcumin in serum at 500 mg/kg administered via oral gavage measured after 30 mins by LC-MS analysis; assay type: ADME, organism-based; settings: in vivo, 0.5 h, read-out: Ct
# In short: (§3)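 Oral gavage of curcumin, 500 mg/kg in DMSO, to C57BL/6J or C3H/HeJ mice, n=3–4/group. Serum and marrow were taken 30 min post-dose. Marrow pellets from leg centrifugation were resuspended in 50 mM sodium acetate pH 5 and kept 2 h on ice; supernatants were used. Aglycone curcumin and curcumin-glucuronide were quantified by LC/MS, with marrow values adjusted to pellet volume.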
# [12] = Drug concentration in C57BL/6J mouse assessed as level of aglycone curcumin in bone marrow at 100 mg/kg, ip measured after 20 mins by LC-MS analysis; assay type: ADME, organism-based; settings: in vivo, read-out: Ct; in short: as §2
# [13] = Drug concentration in mps/mps mutant mouse assessed as level of aglycone curcumin in bone marrow at 100 mg/kg, ip measured after 20 mins by LC-MS analysis; assay type: ADME, organism-based; settings: in vivo, read-out: Ct; in short: as §2
# [14] = Drug concentration in C3H/HeJ mouse exhibiting decrease in GUSB activity assessed as level of curcumin-glucuronide in bone marrow at 100 mg/kg, ip measured after 20 mins by LC-MS analysis; assay type: ADME, organism-based; settings: in vivo, read-out: Ct; in short: as §2
# [15] = Prodrug conversion in C57BL/6J mouse serum assessed as effect on aglycone curcumin level at 500 mg/kg administered via oral gavage incubated for 30 mins followed by resuspension in sodium acetate buffer at pH 5 measured after 2 hrs in presence of saccharolactone by LC-MS analysis; assay type: ADME, organism-based; settings: in vivo, pH 5, 500 mg/kg
# [16] = Drug metabolism in C3H/HeJ mouse exhibiting decrease in GUSB activity assessed as level of curcumin-glucuronide in serum at 500 mg/kg administered via oral gavage measured after 30 mins by LC-MS analysis; assay type: ADME, organism-based; settings: in vivo, 0.5 h, read-out: Ct; in short: as §3
# [17] = Drug metabolism in C3H/HeJ mouse exhibiting decrease in GUSB activity assessed as level of curcumin-glucuronide in bone marrow at 500 mg/kg administered via oral gavage measured after 30 mins by LC-MS analysis; assay type: ADME, organism-based; settings: read-out: Ct, in vivo, 0.5 h; in short: as §3
# [18] = Ratio of AUC (0 to 48 hrs) in C57BL/6J mouse serum to AUC (0 to 48 hrs) in C57BL/6J mouse bone marrow at 500 mg/kg administered via oral gavage; assay type: ADME, organism-based; settings: in vivo
# [19] = Half-life in C57BL/6J mouse serum at 500 mg/kg administered via oral gavage measured after 30 mins by LC-MS analysis; assay type: ADME, organism-based; settings: in vivo, 0.5 h; in short: as §1
# [20] = AUC (0 to 48 hrs) in C57BL/6J mouse bone marrow at 500 mg/kg administered via oral gavage measured after 30 mins by LC-MS analysis; assay type: ADME, organism-based; design: time < 48 hr, dose 500 mg/kg, route oral; in short: as §1
# [21] = Drug concentration in mps/mps mutant mouse assessed as level of aglycone curcumin in serum at 100 mg/kg, ip measured after 20 mins by LC-MS analysis; assay type: ADME, organism-based; settings: in vivo, read-out: Ct; in short: as §2
# [22] = Drug concentration in C57BL/6J mouse assessed as level of aglycone curcumin in serum at 100 mg/kg, ip measured after 20 mins by LC-MS analysis; assay type: ADME, organism-based; settings: in vivo, read-out: Ct; in short: as §2
# [23] = Cmax in C57BL/6J mouse bone marrow at 500 mg/kg administered via oral gavage measured after 30 mins by LC-MS analysis; assay type: ADME, organism-based; design: dose 500 mg/kg, route oral; in short: as §1
# [24] = Drug metabolism in C57BL/6J mouse assessed as level of curcumin-glucuronide in bone marrow at 500 mg/kg administered via oral gavage measured after 30 mins by LC-MS analysis; assay type: ADME, organism-based; settings: in vivo, 0.5 h, read-out: Ct; in short: as §3
# [25] = Drug metabolism in C57BL/6J mouse assessed as level of curcumin-glucuronide in serum at 500 mg/kg administered via oral gavage measured after 30 mins by LC-MS analysis; assay type: ADME, organism-based; settings: in vivo, 0.5 h, read-out: Ct; in short: as §3
# [26] = Drug concentration in C57BL/6J mouse assessed as level of aglycone curcumin in bone marrow at 500 mg/kg administered via oral gavage measured after 30 mins by LC-MS analysis; assay type: ADME, organism-based; settings: in vivo, 0.5 h, read-out: Ct; in short: as §3
# [27] = Ratio of drug concentration in C57BL/6J mouse bone marrow to drug concentration in C57BL/6J mouse serum; assay type: ADME
# [28] = AUC (0 to 48 hrs) in C57BL/6J mouse serum at 500 mg/kg administered via oral gavage measured after 30 mins by LC-MS analysis; assay type: ADME, organism-based; design: time < 48 hr, dose 500 mg/kg, route oral; in short: as §1
# [29] = Prodrug conversion in C57BL/6J mouse bone marrow assessed as beta-glucuronidase mediated effect on aglycone curcumin level at 500 mg/kg administered via oral gavage incubated for 30 mins followed by resuspension in sodium acetate buffer at pH 5 measured after 2 hrs in presence of saccharolactone by LC-MS analysis; assay type: ADME, organism-based; settings: in vivo, pH 5, 500 mg/kg
# In short: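 C57BL/6J mice were gavaged with curcumin at 500 mg/kg, and marrow was harvested 30 min later. Marrow was resuspended in 50 mM sodium acetate pH 5 with or without 10 mM saccharolactone, or mice received saccharolactone 1 g/kg ip in saline 1 h before curcumin. Suspensions were kept 2 h on ice, and aglycone curcumin (% of total) was measured by LC/MS, n=3–4/group.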
# [30] = Drug concentration in C3H/HeJ mouse exhibiting decrease in GUSB activity assessed as level of aglycone curcumin in bone marrow at 100 mg/kg, ip measured after 20 mins by LC-MS analysis; assay type: ADME, organism-based; settings: in vivo, read-out: Ct; in short: as §2
# [31] = Drug metabolism in C57BL/6J mouse assessed as level of curcumin-glucuronide in bone marrow at 100 mg/kg, ip measured after 20 mins by LC-MS analysis; assay type: ADME, organism-based; settings: in vivo, read-out: Ct; in short: as §2
# [32] = Drug concentration in C3H/HeJ mouse exhibiting decrease in GUSB activity assessed as level of aglycone curcumin in bone marrow at 500 mg/kg administered via oral gavage measured after 30 mins by LC-MS analysis; assay type: ADME, organism-based; settings: in vivo, 0.5 h, read-out: Ct; in short: as §3
# RAW264.7 [33] = assay: Inhibition of RANKL-induced osteoclastogenesis in murine RAW264.7 cells assessed as formation of TRAP positive multinucleated osteoclasts pretreated for 4 hrs followed by RANKL addition measured after 72 hrs; assay type: functional, cell-based; settings: Mus musculus
# In short: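 RAW 264.7 cells, used within 10 passages, were seeded at 5×10^3/well in DMEM with 10% FBS and allowed to adhere overnight at 37°C. Cells were pretreated 4 h with aglycone curcumin or curcumin-glucuronide, then given RANKL (50 ng/mL final) for 72 h. TRAP-positive multinucleated osteoclasts were counted, n=4/group.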
# [34] = AUC (0 to infinity) in C57BL/6J mouse bone marrow at 500 mg/kg administered via oral gavage measured after 30 mins by LC-MS analysis; assay type: ADME, organism-based; design: dose 500 mg/kg, route oral, time infinity; in short: as §1
# [35] = Drug concentration in C3H/HeJ mouse exhibiting decrease in GUSB activity assessed as level of aglycone curcumin in serum at 100 mg/kg, ip measured after 20 mins by LC-MS analysis; assay type: ADME, organism-based; settings: in vivo, read-out: Ct; in short: as §2
structure (smiles),measurement,setting,value
COc1cc(/C=C/C(=O)CC(=O)/C=C/c2ccc(O)c(OC)c2)ccc1O [CURCUMIN],AUC(0-inf),[1],488 µM·h
same,Cmax,[2],106000 nM
same,concentration,[3],92100 nM
same,Activity,RAW264.7 [4],Non-Toxic
same,t1/2,[5],468 min
same,Tmax,[6],30 min
same,Tmax,[7],30 min
same,concentration,[8],92700 nM
same,concentration,[9],151000 nM
same,Ratio,[10],10
same,concentration,[11],170 nM
same,concentration,[12],1900 nM
same,concentration,[13],400 nM
same,concentration,[14],2700 nM
same,Drug metabolism,[15],Metabolite_Detected
same,concentration,[16],80000 nM
same,concentration,[17],1190 nM
same,Ratio,[18],10
same,t1/2,[19],264 min
same,AUC(0-t) at 48 h,[20],48 µM·h
same,concentration,[21],22800 nM
same,concentration,[22],7200 nM
same,Cmax,[23],5900 nM
same,concentration,[24],360 nM
same,concentration,[25],82700 nM
same,concentration,[26],1140 nM
same,Kp,[27],3
same,AUC(0-t) at 48 h,[28],487 µM·h
same,Drug metabolism,[29],Metabolite_Detected
same,concentration,[30],500 nM
same,concentration,[31],1300 nM
same,concentration,[32],470 nM
same,IC50,RAW264.7 [33],3 µM
same,AUC(0-inf),[34],48.3 µM·h
same,concentration,[35],2800 nM

# Reference: ChEMBL document CHEMBL4414545, “Beta-Glucuronidase Catalyzes Deconjugation and Activation of Curcumin-Glucuronide in Bone” (J Nat Prod, 2019)
